# Experimental data reported in ChEMBL document CHEMBL5058577, “EUbOPEN Chemogenomics Library 2 (Multiplex)” (2022).
# System: Fibroblast
# Assay: Multiplex assay against human fibroblast
# Assay type: toxicity, cell-based
# Method in brief: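 Compound was added to live cells that had been stained at seeding with Hoechst33342, BioTracker Green Microtubule Cytoskeleton Dye, MitoTracker Red and Annexin V Alexa Fluor 680, and imaging followed on a CQ1 microscope at 37°C and 5% CO2. CellPathfinder machine-learning gating divided cells into Hoechst high-intensity objects or normal cells, normal cells into healthy, pyknosed or fragmented nuclei, and pyknosed cells into mitotic or apoptotic. Tubulin, mitochondrial-mass and membrane-permeability phenotypes are per cents of healthy-nucleus cells.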
# [1] = 12 h, 1 µM, compound concentration 1 uM, replicate 1
# [2] = 12 h, 1 µM, compound concentration 1 uM, replicate 2
# [3] = 12 h, 10 µM, compound concentration 10 uM, replicate 1
# [4] = 12 h, 10 µM, compound concentration 10 uM, replicate 2
# [5] = 24 h, 1 µM, compound concentration 1 uM, replicate 1
# [6] = 24 h, 1 µM, compound concentration 1 uM, replicate 2
# [7] = 24 h, 10 µM, compound concentration 10 uM, replicate 1
# [8] = 24 h, 10 µM, compound concentration 10 uM, replicate 2
# [9] = 48 h, 1 µM, compound concentration 1 uM, replicate 1
# [10] = 48 h, 1 µM, compound concentration 1 uM, replicate 2
# [11] = 48 h, 10 µM, compound concentration 10 uM, replicate 1
# [12] = 48 h, 10 µM, compound concentration 10 uM, replicate 2
structure (smiles),measurement,setting,value
CN(C)C(=O)Cn1cc(-c2ccc(-c3nnc4ccccn34)cc2)cn1,Population Apoptotic (%),[1],57%
same,Population Fragmented Nuclei (%),[1],18%
same,Population Healthy Nuclei (%),[1],60%
same,Population Hoechst High Intensity Objects (%),[1],5%
same,Population Membrane Permeable-Phenotype (%),[1],1%
same,Population Mitochondria Different-Phenotype (%),[1],3%
same,Population Mitotic Cells (%),[1],42%
same,Population Normal (%),[1],94%
same,Population Pyknosed Nuclei (%),[1],21%
same,Population Tubulin-Different-Phenotype (%),[1],22%
same,Total Cell Count,[1],139
same,Population Apoptotic (%),[2],55%
same,Population Fragmented Nuclei (%),[2],20%
same,Population Healthy Nuclei (%),[2],58%
same,Population Membrane Permeable-Phenotype (%),[2],7%
same,Population Mitochondria Different-Phenotype (%),[2],7%
same,Population Mitotic Cells (%),[2],44%
same,Population Pyknosed Nuclei (%),[2],20%
same,Population Tubulin-Different-Phenotype (%),[2],42%
same,Total Cell Count,[2],152
same,Population Apoptotic (%),[3],52%
same,Population Fragmented Nuclei (%),[3],8%
same,Population Healthy Nuclei (%),[3],63%
same,Population Hoechst High Intensity Objects (%),[3],3%
same,Population Membrane Permeable-Phenotype (%),[3],0%
same,Population Mitochondria Different-Phenotype (%),[3],6%
same,Population Mitotic Cells (%),[3],47%
same,Population Normal (%),[3],96%
same,Population Pyknosed Nuclei (%),[3],28%
same,Population Tubulin-Different-Phenotype (%),[3],31%
same,Total Cell Count,[3],140
same,Population Apoptotic (%),[4],39%
same,Population Fragmented Nuclei (%),[4],31%
same,Population Healthy Nuclei (%),[4],38%
same,Population Hoechst High Intensity Objects (%),[4],8%
same,Population Membrane Permeable-Phenotype (%),[4],15%
same,Population Mitochondria Different-Phenotype (%),[4],18%
same,Population Mitotic Cells (%),[4],60%
same,Population Normal (%),[4],91%
same,Population Pyknosed Nuclei (%),[4],29%
same,Population Tubulin-Different-Phenotype (%),[4],70%
same,Total Cell Count,[4],123
same,Population Apoptotic (%),[5],56%
same,Population Fragmented Nuclei (%),[5],23%
same,Population Healthy Nuclei (%),[5],60%
same,Population Hoechst High Intensity Objects (%),[5],0%
same,Population Membrane Permeable-Phenotype (%),[5],2%
same,Population Mitochondria Different-Phenotype (%),[5],1%
same,Population Mitotic Cells (%),[5],43%
same,Population Normal (%),[5],99%
same,Population Pyknosed Nuclei (%),[5],16%
same,Population Tubulin-Different-Phenotype (%),[5],25%
same,Total Cell Count,[5],144
same,Population Apoptotic (%),[6],54%
same,Population Hoechst High Intensity Objects (%),[6],4%
same,Population Membrane Permeable-Phenotype (%),[6],4%
same,Population Mitochondria Different-Phenotype (%),[6],3%
same,Population Mitotic Cells (%),[6],45%
same,Population Normal (%),[6],95%
same,Population Tubulin-Different-Phenotype (%),[6],41%
same,Total Cell Count,[6],142
same,Population Apoptotic (%),[7],65%
same,Population Fragmented Nuclei (%),[7],10%
same,Population Healthy Nuclei (%),[7],65%
same,Population Hoechst High Intensity Objects (%),[7],5%
same,Population Membrane Permeable-Phenotype (%),[7],2%
same,Population Mitochondria Different-Phenotype (%),[7],5%
same,Population Mitotic Cells (%),[7],34%
same,Population Normal (%),[7],94%
same,Population Pyknosed Nuclei (%),[7],24%
same,Population Tubulin-Different-Phenotype (%),[7],25%
same,Total Cell Count,[7],140
same,Population Apoptotic (%),[8],26%
same,Population Fragmented Nuclei (%),[8],36%
same,Population Healthy Nuclei (%),[8],40%
same,Population Hoechst High Intensity Objects (%),[8],9%
same,Population Membrane Permeable-Phenotype (%),[8],10%
same,Population Mitochondria Different-Phenotype (%),[8],6%
same,Population Mitotic Cells (%),[8],73%
same,Population Normal (%),[8],90%
same,Population Pyknosed Nuclei (%),[8],22%
same,Population Tubulin-Different-Phenotype (%),[8],71%
same,Total Cell Count,[8],126
same,Population Apoptotic (%),[9],58%
same,Population Fragmented Nuclei (%),[9],22%
same,Population Healthy Nuclei (%),[9],61%
same,Population Hoechst High Intensity Objects (%),[9],1%
same,Population Membrane Permeable-Phenotype (%),[9],4%
same,Population Mitochondria Different-Phenotype (%),[9],4%
same,Population Mitotic Cells (%),[9],41%
same,Population Normal (%),[9],98%
same,Population Pyknosed Nuclei (%),[9],16%
same,Population Tubulin-Different-Phenotype (%),[9],29%
same,Total Cell Count,[9],151
same,Population Apoptotic (%),[10],42%
same,Population Fragmented Nuclei (%),[10],28%
same,Population Healthy Nuclei (%),[10],52%
same,Population Hoechst High Intensity Objects (%),[10],5%
same,Population Membrane Permeable-Phenotype (%),[10],6%
same,Population Mitochondria Different-Phenotype (%),[10],2%
same,Population Mitotic Cells (%),[10],57%
same,Population Normal (%),[10],94%
same,Population Pyknosed Nuclei (%),[10],18%
same,Population Tubulin-Different-Phenotype (%),[10],46%
same,Total Cell Count,[10],147
same,Population Apoptotic (%),[11],52%
same,Population Fragmented Nuclei (%),[11],16%
same,Population Healthy Nuclei (%),[11],66%
same,Population Hoechst High Intensity Objects (%),[11],2%
same,Population Membrane Permeable-Phenotype (%),[11],0%
same,Population Mitochondria Different-Phenotype (%),[11],2%
same,Population Mitotic Cells (%),[11],47%
same,Population Normal (%),[11],97%
same,Population Pyknosed Nuclei (%),[11],17%
same,Population Tubulin-Different-Phenotype (%),[11],38%
same,Total Cell Count,[11],137
same,Population Apoptotic (%),[12],60%
same,Population Fragmented Nuclei (%),[12],44%
same,Population Healthy Nuclei (%),[12],47%
same,Population Hoechst High Intensity Objects (%),[12],3%
same,Population Membrane Permeable-Phenotype (%),[12],18%
same,Population Mitochondria Different-Phenotype (%),[12],8%
same,Population Mitotic Cells (%),[12],40%
same,Population Normal (%),[12],96%
same,Population Pyknosed Nuclei (%),[12],7%
same,Population Tubulin-Different-Phenotype (%),[12],73%
same,Total Cell Count,[12],131
